The values that follow come from ChEMBL document CHEMBL1130129, “Immunologically specific activation of a cephalosporin derivative of mitomycin C by monoclonal antibody beta-lactamase conjugates” (J Med Chem, 1997).

Substrate in data set [1]: CO[C@@]12[C@H](COC(N)=O)C3=C(C(=O)C(C)=C(NCC4=C(C(=O)O)N5C(=O)[C@@H](NC(=O)CCCC(=O)O)[C@H]5SC4)C3=O)N1C[C@@H]1N[C@@H]12
Put plainly: (§1) Determination of kinetic constant (Km) for hydrolysis by beta-lactamase from Enterobacter cloacae 99. Put shortly:
(§2)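 Purified E. cloacae β-lactamase (0.1 µg/mL) added to prodrug in PBS pH 7.2 containing 12.5 µg/mL bovine serum albumin, 23 °C; β-lactam hydrolysis followed by loss of absorbance at 260 nm. Initial velocities taken from linear portions of absorbance-time plots and used to derive kinetic constants.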

Substrate in data set [2]: CO[C@@]12[C@H](COC(N)=O)C3=C(C(=O)C(C)=C(NCC4=C(C(=O)O)N5C(=O)[C@@H](NC(=O)Cc6ccccc6)[C@H]5SC4)C3=O)N1C[C@@H]1N[C@@H]12
Described as §1. The procedure, abridged: as §2

Substrate in data set [3]: O=C(Cc1ccccc1)N[C@@H]1C(=O)N2C(C(=O)O)=C(COC(=O)Nc3ccc(N(CCCl)CCCl)cc3)CS[C@H]12
The data set is described as §1. Put shortly:
as §2

Substrate in data set [4]: O=C(O)CCCC(=O)N[C@@H]1C(=O)N2C(C(=O)O)=C(COC(=O)Nc3ccc(N(CCCl)CCCl)cc3)CS[C@H]12
Described as §1. The procedure, abridged: as §2

B1: Beta-lactamase (Enterobacter cloacae), P05364 (protein)
chain: MMRKSLCCALLLGISCSALATPVSEKQLAEVVANTITPLMKAQSVPGMAVAVIYQGKPHYYTFGKADIAANKPVTPQTLFELGSISKTFTGVLGGDAIARGEISLDDAVTRYWPQLTGKQWQGIRMLDLATYTAGGLPLQVPDEVTDNASLLRFYQNWQPQWKPGTTRLYANASIGLFGALAVKPSGMPYEQAMTTRVLKPLKLDHTWINVPKAEEAHYAWGYRDGKAVRVSPGMLDAQAYGVKTNVQDMANWVMANMAPENVADASLKQGIALAQSRYWRIGSMYQGLGWEMLNWPVEANTVVEGSDSKVALAPLPVAEVNPPAPPVKASWVHKTGSTGGFGSYVAFIPEKQIGIVMLANTSYPNPARVEAAYHILEALQ
Broadly, the Km is the substrate concentration at which the rate is half of its maximum. With B1, the Km in data set [1] stood at 119 µM; in data set [2], 48.9 µM; in data set [3], 7 µM; in data set [4], 43.2 µM.
